{"data": "Measurements from different studies", "target": "Serine/threonine-protein kinase Sgk2 (SGK2, Homo sapiens, UniProt Q9HBY8)", "One construct used (Q9HBY8 1-367)": "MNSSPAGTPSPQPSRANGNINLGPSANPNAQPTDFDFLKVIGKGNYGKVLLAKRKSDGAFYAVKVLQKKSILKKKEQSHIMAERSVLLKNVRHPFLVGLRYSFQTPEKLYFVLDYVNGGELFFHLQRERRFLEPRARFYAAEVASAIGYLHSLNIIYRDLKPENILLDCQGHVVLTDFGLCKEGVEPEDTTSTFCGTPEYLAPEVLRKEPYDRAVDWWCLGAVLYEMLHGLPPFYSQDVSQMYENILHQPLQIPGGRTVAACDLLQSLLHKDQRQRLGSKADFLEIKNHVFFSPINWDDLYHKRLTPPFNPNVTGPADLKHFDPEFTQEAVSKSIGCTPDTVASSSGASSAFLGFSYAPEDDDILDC", "note": "Each line is one published result; the experiments were not run side by side."}
{"Structure (SMILES)": "CNC(=O)c1cc(Oc2ccc(NC(=O)Nc3ccc(Cl)c(C(F)(F)F)c3)cc2)ccn1", "observed": "enzyme activity", "mode": "inhibitor", "tested at": "0.3 µM", "quantity": "inhibition", "value": "3%"}
{"Structure (SMILES)": "Nc1c(C(=O)NCc2ccc(C(=O)NCCCC3CCCCC3)cc2)cnn1-c1ccccc1", "observed": "cell-free assay", "technique": "competition with immobilised ligand", "tested at": "0.1 µM", "quantity": "remaining binding", "value": "72%"}
{"Structure (SMILES)": "O=C1Nc2ccc(Cl)cc2C1=Cc1cc(Cl)c(O)c(Cl)c1", "observed": "cell-free assay", "tested at": "0.5 µM", "quantity": "remaining signal", "value": "89.2%"}
{"Structure (SMILES)": "CC(C)(C)c1nc2c(s1)c1nc(N)ncc1c1ccc(NS(=O)(=O)c3c(F)cccc3F)c(F)c12", "observed": "enzyme activity", "mode": "inhibitor", "technique": "radiometric", "tested at": "1 µM", "quantity": "remaining activity", "value": "91%"}
{"Structure (SMILES)": "Cc1nccc(COC(=O)N2C[C@@H]3[C@@H](CNC(=O)c4ccc5[nH]nnc5c4)[C@@H]3C2)n1", "observed": "cell-free assay", "technique": "competition with immobilised ligand", "tested at": "1 µM", "quantity": "remaining binding", "value": "100%"}
{"Structure (SMILES)": "Nc1ncnc2occ(-c3ccc(NC(=O)Nc4cc(C(F)(F)F)ccc4F)cc3)c12", "observed": "cell-free assay", "mode": "inhibitor", "tested at": "20 µM", "quantity": "remaining signal", "value": "13%"}
{"Structure (SMILES)": "Cc1ccc(C(=O)Nc2ccc(CN3CCN(C)CC3)c(C(F)(F)F)c2)cc1C#Cc1cnc2cccnn12", "observed": "enzyme activity", "mode": "inhibitor", "tested at": "23.5 nM", "quantity": "remaining activity", "value": "76%"}
{"Structure (SMILES)": "Nc1cnc(N2CCc3cc(S(=O)(=O)Nc4c(F)cc(Cl)cc4F)cc(N4CCCC4=O)c32)nc1", "observed": "cell-free assay", "technique": "competition with immobilised ligand", "tested at": "1 µM", "quantity": "remaining binding", "value": "76%"}
{"Structure (SMILES)": "CNc1cccc2cc(C(=O)Nc3ccc(C(=O)O)cc3)c(=O)[nH]c12", "observed": "enzyme activity", "mode": "inhibitor", "tested at": "10 µM", "quantity": "inhibition", "value": "-1.2%"}
{"Structure (SMILES)": "CN([C@@H]1CCc2c(CC(=O)O)c3cc(S(C)(=O)=O)ccc3n2C1)S(=O)(=O)c1ccc(F)cc1", "observed": "cell-free assay", "technique": "competition with immobilised ligand", "tested at": "1 µM", "quantity": "remaining binding", "value": "100%"}
{"Structure (SMILES)": "Cc1ccc(Nc2nccc(N(C)c3ccc4c(C)n(C)nc4c3)n2)cc1S(N)(=O)=O", "observed": "enzyme activity", "mode": "inhibitor", "tested at": "10 µM", "quantity": "inhibition", "value": "10%"}
{"Structure (SMILES)": "CCCS(=O)(=O)Nc1ccc(F)c(C(=O)c2c[nH]c3ncc(-c4ccc(Cl)cc4)cc23)c1F", "observed": "enzyme activity", "mode": "inhibitor", "tested at": "1 µM", "quantity": "inhibition", "value": "< 10%"}
{"Structure (SMILES)": "CCC(=N\\O)/C(C)=C/c1ccc(F)cc1", "observed": "cell-free assay", "technique": "competition with immobilised ligand", "tested at": "1 µM", "quantity": "remaining binding", "value": "78%"}
{"Structure (SMILES)": "CCCOc1ccc(OC)c(F)c1C(=O)c1ccc(C(=O)N[C@@H]2CNC[C@H]2NC(=O)c2ccc3[nH]ncc3c2)cc1", "observed": "enzyme activity", "mode": "inhibitor", "tested at": "50 nM", "quantity": "remaining activity", "value": "72%"}
{"Structure (SMILES)": "COc1cc2ncnc(Nc3ccc(Oc4ccccc4)cc3C)c2cc1OC", "observed": "enzyme activity", "mode": "inhibitor", "tested at": "1 µM", "quantity": "inhibition", "value": "-4%"}
{"Structure (SMILES)": "Cc1ccc(NC(=O)c2ccc(C)c(C(F)(F)F)c2)cc1C#Cc1nn(C2CCC(O)CC2)c2ncnc(N)c12 (stereo not shown)", "observed": "cell-free assay", "tested at": "10 µM", "quantity": "remaining signal", "value": "97%"}
{"Structure (SMILES)": "Cc1sc(C(=O)NC2COC2)cc1-n1cc(NC(=O)Nc2c(F)cccc2Cl)cn1", "observed": "enzyme activity", "mode": "inhibitor", "tested at": "10 µM", "quantity": "remaining activity", "value": "97.2%"}
{"Structure (SMILES)": "NS(=O)(=O)c1cc(NC(=O)C2(c3ccccc3Cl)CC2)ccc1Oc1cccc(Cl)c1", "observed": "cell-free assay", "technique": "competition with immobilised ligand", "tested at": "1 µM", "quantity": "remaining binding", "value": "100%"}
{"Structure (SMILES)": "Cn1cnc(Br)c1C1=CN(c2ncnc3[nH]cnc23)CCS1", "observed": "enzyme activity", "mode": "inhibitor", "technique": "radiometric", "tested at": "2 µM", "quantity": "inhibition", "value": "82.2%"}
{"Structure (SMILES)": "CCc1ccccc1C(=O)Nc1n[nH]c2c(C)c(F)c(C3C(C#N)=C(C)N(C)C(C)=C3C#N)cc12", "observed": "cell-free assay", "technique": "competition with immobilised ligand", "tested at": "1 µM", "quantity": "remaining binding", "value": "100%"}
{"Structure (SMILES)": "O=C(Nc1cnn(-c2csc(C(=O)NC3COC3)c2)c1)Nc1ccccc1Cl", "observed": "enzyme activity", "mode": "inhibitor", "tested at": "5 µM", "quantity": "remaining activity", "value": "101%"}
{"Structure (SMILES)": "CCN(CC)CCNC(=O)c1c(C)[nH]c(/C=C2\\C(=O)Nc3ccc(F)cc32)c1C", "observed": "enzyme activity", "mode": "inhibitor", "tested at": "10 µM", "quantity": "inhibition", "value": "48%"}
